For assay [1], the target named is T1, zebrafish IRBP module 1 (z1) (Danio rerio, UniProt F1Q9N9).
T1 sequence (F1Q9N9 22-330): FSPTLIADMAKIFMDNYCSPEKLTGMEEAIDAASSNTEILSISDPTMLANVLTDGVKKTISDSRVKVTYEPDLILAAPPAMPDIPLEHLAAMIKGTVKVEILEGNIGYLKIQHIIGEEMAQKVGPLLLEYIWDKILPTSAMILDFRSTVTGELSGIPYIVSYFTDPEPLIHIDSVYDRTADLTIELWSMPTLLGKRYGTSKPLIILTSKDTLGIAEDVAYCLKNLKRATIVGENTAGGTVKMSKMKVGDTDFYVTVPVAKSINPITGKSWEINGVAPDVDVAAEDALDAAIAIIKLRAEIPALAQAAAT
In words: X-ray crystal structure, […] Å. Conditions: oleic acid in hydrophobic pocket of domain A; pH 7.5, PEG 8000. Format: binding.

The target of assay [2] is T2, zIRBP (zebrafish IRBP, gene II product, full-length two-module) (Danio rerio, UniProt F1Q9N9).
T2 sequence (F1Q9N9 22-615): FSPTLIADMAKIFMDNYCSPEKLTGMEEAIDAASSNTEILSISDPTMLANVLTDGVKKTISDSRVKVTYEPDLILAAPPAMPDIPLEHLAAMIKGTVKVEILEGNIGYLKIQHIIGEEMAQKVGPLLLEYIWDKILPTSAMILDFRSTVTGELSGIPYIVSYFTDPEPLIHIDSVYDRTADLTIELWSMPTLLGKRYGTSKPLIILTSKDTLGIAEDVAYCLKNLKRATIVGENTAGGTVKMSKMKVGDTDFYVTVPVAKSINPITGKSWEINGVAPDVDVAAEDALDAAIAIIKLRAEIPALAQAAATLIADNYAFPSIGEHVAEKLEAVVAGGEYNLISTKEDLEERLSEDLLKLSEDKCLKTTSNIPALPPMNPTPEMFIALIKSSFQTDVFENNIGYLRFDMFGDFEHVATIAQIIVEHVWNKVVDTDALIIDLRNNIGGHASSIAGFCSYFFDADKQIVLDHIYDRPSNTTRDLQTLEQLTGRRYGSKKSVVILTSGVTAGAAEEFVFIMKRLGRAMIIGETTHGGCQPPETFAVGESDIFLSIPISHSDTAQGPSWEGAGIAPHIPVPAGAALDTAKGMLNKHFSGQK
In words: fluorescence titration, enhancement of retinol fluorescence. Format: binding. The method, boiled down: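 Full-length zIRBP was expressed in E. coli BL21(DE3), His-trap purified, TEV-cleaved, and anion-exchange polished (>98% pure). Retinol in ethanol was added in 0.5 µL aliquots at 1 min intervals to 1 µM protein or to buffer (final alcohol ≤2%). Fluorescence was read at ex 330/em 480 nm with oleic acid at 0.0–0.112 µM. Kd came from a nonlinear least-squares one-site Hill fit.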

The text below walks through data of PMC4624502 (Experimental eye research, 2015).

Consider `CCCCCCCC/C=C\CCCCCCCC(=O)O` [oleic acid], for which the “X-ray crystal structure, 1.90 Å” value in assay [1] was “electron density for an extended oleic acid molecule in domain A”.
As usually defined, the Kd is a measure of binding affinity in units of concentration. As for `CC1=C(/C=C/C(C)=C/C=C/C(C)=C/CO)C(C)(C)CCC1` [all-trans retinol], in assay [2], the equilibrium dissociation constant (Kd) is 910 ± 50 nM.
